NR2E3 ag-1: NR2E3 agonists in two-hybrid cells, primary screen, cell-based, luminescence, CHO-S, Gal4-NCOR/VP16-NR2E3 | luciferase | 360,000 tested, 0.35% active | inhibition of corepressor binding, % at 3.98 µM;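 active = inhibition above the mean of all tested compounds plus 3 SD, cut at about 70% in these data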;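 note: higher means lower luciferase signal from less NR2E3 corepressor binding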
PG9 binder: binders of HIV-1 gp120 antibody PG9, primary screen, biochemical, TR-FRET. TR-FRET gp120-PG9 antibody binding. inhibition, % at 6.7 µM. 360,000 tested, 0.43% active. AID 624416, 2012; in the data active = inhibition above about 8.5%
Rev-erbA mod: modulators of Rev-erb alpha DNA binding, primary screen, biochemical, FITC-DNA, fluorescence polarization, uHTS; Nuclear receptor subfamily 1 group D member 1 (Homo sapiens), P20393; Rev-erbα–FITC-DNA binding, 90 min; activity, % at 10 µM; 370,000 tested, 0.79% active; AID 1259318, 2017;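 active = activity above about 14%, limit read from the data; passing the limit was not always enough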
NR2E3 ag-2: inhibitors of NR2E3-RetCOR corepressor binding, primary screen, NR2E3 agonist project, biochemical, TR-FRET, GST-NR2E3, biotin-RetCOR; AID 2300, 2010; Photoreceptor-specific nuclear receptor (Homo sapiens), Q9Y5X4; 320,000 tested, 0.12% active; inhibition of corepressor binding, % at 4.78 µM; 1536-well;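 active = percent inhibition above the cutoff of mean plus 3 SD of all tested compounds, set per screening campaign, cut at about 20% in these data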
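Format: 1536-well format; test system: GST-NR2E3 and biotin-RetCOR proteins; read-out basis: percent inhibition of TR-FRET ratio; timing: 5 h incubation at 4 °C; detection: time-resolved FRET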
Neddylation inh: inhibitors of cullin neddylation, primary screen, biochemical, TR-FRET, uHTS, NAE and Ubc12; NEDD8-conjugating enzyme Ubc12 (Homo sapiens) + NEDD8-activating enzyme E1 regulatory …; calls only at 25 µM; 360,000 tested, 0.58% active; in the data active = inhibition above about 36%
Target sequence (P61081 whole entry, looked up): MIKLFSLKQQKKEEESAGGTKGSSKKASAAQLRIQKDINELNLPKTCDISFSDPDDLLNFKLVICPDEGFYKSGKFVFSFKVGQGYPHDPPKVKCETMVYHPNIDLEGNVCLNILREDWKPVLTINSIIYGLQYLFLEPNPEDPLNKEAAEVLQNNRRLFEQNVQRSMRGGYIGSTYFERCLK
Target sequence (Q13564 whole entry, looked up): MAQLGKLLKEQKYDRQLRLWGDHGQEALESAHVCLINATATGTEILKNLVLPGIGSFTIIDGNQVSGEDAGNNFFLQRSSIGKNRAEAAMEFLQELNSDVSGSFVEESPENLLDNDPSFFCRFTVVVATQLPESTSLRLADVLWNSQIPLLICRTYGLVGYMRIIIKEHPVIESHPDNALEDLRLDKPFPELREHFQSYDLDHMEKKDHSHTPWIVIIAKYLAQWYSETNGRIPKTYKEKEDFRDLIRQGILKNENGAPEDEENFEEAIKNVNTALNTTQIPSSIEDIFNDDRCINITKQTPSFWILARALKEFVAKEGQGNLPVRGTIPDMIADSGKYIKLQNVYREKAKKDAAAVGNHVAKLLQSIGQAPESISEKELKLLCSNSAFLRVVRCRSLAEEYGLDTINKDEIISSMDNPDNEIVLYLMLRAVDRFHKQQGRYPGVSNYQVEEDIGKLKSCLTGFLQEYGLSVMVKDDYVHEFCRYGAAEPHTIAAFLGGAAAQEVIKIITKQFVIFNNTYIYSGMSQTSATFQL
PG9 bind confirm: binders of anti-gp120 antibody PG9, confirmation, biochemical, TR-FRET; 1,500 tested, 90% active; TR-FRET PG9 antibody binding; shares compounds with PG9 binder; inhibition, % at 6.7 µM; in the data active = inhibition above about 9%
PGV04 counter: binders of control antibody PGV04, counter-screen for PG9 antibody binder project, biochemical, TR-FRET, distinct HIV envelope site | inhibition, % at 6.7 µM | 1,500 tested, 95% active | TR-FRET PGV04 antibody-gp120 binding | shares compounds with PG9 binder | AID 651604, 2012; in the data active = inhibition above about 9.5%
Rev-erbA confirm: modulators of Rev-erb alpha DNA binding, confirmation, biochemical, FITC-DNA, fluorescence polarization, single point; shares compounds with Rev-erbA mod; 90 min; activation, % at 25 µM; 3,000 tested, 61% active; AID 1259319, 2017;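 active = activation at or above a set limit, or at least 3 SD above the negative control mean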
RORg DNA counter: modulation of RORgamma DNA binding, dose response, counter-screen for Rev-erb alpha modulator project, biochemical, fluorescence polarization, FITC-DNA; shares compounds with Rev-erbA mod; AID 1259320, 2017; purified RORgamma protein-FITC-DNA binding; 910 tested, 8% active; IC50, µM;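 active = Compounds whose fitted half-maximal concentration for disrupting protein-DNA binding is below 10 micromolar; the record names Rev-erb in its text, so the target is in doubt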
Hits are given with their value. Only some compounds are listed: those with a hit (about 2% of all), similar ones and a draw of the others.

For Cc1ccc(-c2cc3ncc(C#N)c(N)n3n2)cc1 the results were NR2E3 ag-1 inactive, PG9 binder 36.7, Rev-erbA mod 47.1, NR2E3 ag-2 inactive, Neddylation inh inactive, PG9 bind confirm 48.0, PGV04 counter 63.2 and Rev-erbA confirm inactive.
`CC(=O)c1cccc(S(=O)(=O)Nc2ccc3nc(C)sc3c2)c1` gave NR2E3 ag-1 inactive, PG9 binder inactive, Rev-erbA mod inactive, NR2E3 ag-2 inactive and Neddylation inh inactive.
Screening O=[N+]([O-])c1ccc(CSc2ccc(S(=O)(=O)N3CCCCCC3)cn2)cc1 returned NR2E3 ag-1 inactive, PG9 binder inactive, Rev-erbA mod inactive and Neddylation inh inactive.
For COc1ccc(CC(=O)Nc2ccc(-c3cn4cccc(C)c4n3)cc2)cc1OC the results were NR2E3 ag-1 inactive, PG9 binder inactive, Rev-erbA mod inactive, NR2E3 ag-2 inactive and Neddylation inh inactive.
CCOC(=O)c1cccc2c(=O)c(C(=O)c3ccc(Cl)cc3)c(C(=O)OC)[nH]c12 was read as NR2E3 ag-1 inactive, PG9 binder 21, Rev-erbA mod 50, NR2E3 ag-2 inactive, Neddylation inh inactive, PG9 bind confirm 11, PGV04 counter 19, Rev-erbA confirm 37 and RORg DNA counter inactive.
For CC(C(=O)NC1CCCCC1)N1C(=O)C2C3C=CC(C3)C2C1=O (centres undefined) the results were NR2E3 ag-1 inactive, PG9 binder inactive, Rev-erbA mod inactive, NR2E3 ag-2 inactive and Neddylation inh inactive.
`O=C(Cc1cccs1)NNC(=S)NCc1ccc(Cl)cc1` gave NR2E3 ag-1 inactive, PG9 binder inactive, Rev-erbA mod inactive, NR2E3 ag-2 inactive and Neddylation inh inactive.
CCCC(=O)Nc1sc(C)c(-c2ccc(OC)cc2)c1C#N was read as NR2E3 ag-1 inactive, PG9 binder 9.1, Rev-erbA mod 24, NR2E3 ag-2 inactive, Neddylation inh inactive, PG9 bind confirm 19, PGV04 counter 23 and Rev-erbA confirm 28.
For CC1CCCCC1NC(=O)CCCn1c(=S)[nH]c2ccsc2c1=O (centres undefined) the results were NR2E3 ag-1 inactive, PG9 binder inactive, Rev-erbA mod inactive, NR2E3 ag-2 inactive and Neddylation inh inactive.
`Cc1cccc2cc(C#N)c(SCC(=O)N3CCC(C)CC3)nc12` gave NR2E3 ag-1 inactive, PG9 binder 8.8, Rev-erbA mod 53.2, NR2E3 ag-2 inactive, Neddylation inh inactive, PG9 bind confirm 12.1, PGV04 counter 16.1, Rev-erbA confirm 64.6 and RORg DNA counter inactive.
`Cc1nc2ccc(S(=O)(=O)NCC(=O)NCc3ccc(F)cc3)cc2s1` gave Rev-erbA mod inactive.
For NC1CCCCC1N=Cc1c(O)n(CCc2ccc(F)cc2)c(=O)[nH]c1=O (centres undefined) the results were NR2E3 ag-1 inactive, PG9 binder inactive, Rev-erbA mod inactive and Neddylation inh inactive.
For N=C1C(c2nc3ccccc3s2)=C(O)CN1NC(=O)c1c[nH]c2ccccc12 the results were NR2E3 ag-1 inactive, PG9 binder 12.3, Rev-erbA mod 31.8, NR2E3 ag-2 inactive, Neddylation inh inactive, PG9 bind confirm 21.9, PGV04 counter 39.1, Rev-erbA confirm 51.3 and RORg DNA counter inactive.
`CCCc1c(C(=O)N/N=C/c2ccc(OCc3ccccc3)c(OC)c2)nnn1-c1nonc1N` gave NR2E3 ag-1 inactive, PG9 binder inactive, Rev-erbA mod inactive, NR2E3 ag-2 inactive and Neddylation inh inactive.
`CC(=NNC(=S)N1CCCCC1)c1cccc(C)n1` gave NR2E3 ag-1 inactive, PG9 binder inactive, Rev-erbA mod inactive and Neddylation inh inactive.
`CCn1c2ccccc2c2cc(NC(=O)COC(=O)c3ccccc3F)ccc21` gave NR2E3 ag-1 inactive, PG9 binder 28.4, Rev-erbA mod 25.1, NR2E3 ag-2 inactive, Neddylation inh inactive, PG9 bind confirm 33.2, PGV04 counter 55.8 and Rev-erbA confirm 22.9.
`COc1ccccc1NC(=O)COC(=O)c1ccc2c(c1)OCCO2` gave NR2E3 ag-1 inactive, PG9 binder 11, Rev-erbA mod 22, NR2E3 ag-2 inactive, Neddylation inh inactive, PG9 bind confirm inactive, PGV04 counter 10, Rev-erbA confirm 32 and RORg DNA counter inactive.
O=C(Cn1c(=O)c2cccn2c2ccccc21)NCCc1ccc(Cl)cc1 was read as NR2E3 ag-1 inactive, PG9 binder 35.5, Rev-erbA mod 65.7, NR2E3 ag-2 inactive, Neddylation inh inactive, PG9 bind confirm 39.7, PGV04 counter 42.7 and Rev-erbA confirm 27.5.
For COc1cc(C(=O)Nc2cc(Cl)ccc2-n2cncn2)ccc1OC(F)F the results were NR2E3 ag-1 inactive, PG9 binder 10, Rev-erbA mod 31, NR2E3 ag-2 inactive, Neddylation inh inactive, PG9 bind confirm 23, PGV04 counter 38 and Rev-erbA confirm inactive.
Screening COc1ccc(CNC(=O)CS(=O)(=O)Cc2nc(-c3ccc(OC)cc3)oc2C)cc1 returned NR2E3 ag-1 inactive, PG9 binder inactive, Rev-erbA mod inactive, NR2E3 ag-2 inactive and Neddylation inh inactive.
`Cc1cccc2cc(C#N)c(SCC(=O)N3CC(=O)Nc4ccccc43)nc12` gave NR2E3 ag-1 inactive, PG9 binder 30.5, Rev-erbA mod 89.7, NR2E3 ag-2 inactive, Neddylation inh inactive, PG9 bind confirm 46.1, PGV04 counter 74.5, Rev-erbA confirm 66.9 and RORg DNA counter inactive.
Screening COc1ccccc1CN1C[C@@H]2C[C@@H](c3ccc(C)cc3)N3CCC[C@@]23C1=O returned NR2E3 ag-1 inactive, PG9 binder inactive, Rev-erbA mod inactive, NR2E3 ag-2 inactive and Neddylation inh inactive.
`COc1ccc(F)cc1CN1CCN(C(=O)c2ccc(S(=O)(=O)N3CCCCCC3)cc2)CC1` gave NR2E3 ag-1 inactive, PG9 binder inactive, Rev-erbA mod inactive and Neddylation inh inactive.

Compound activity from PubChem.
